Among the data in ChEMBL document CHEMBL1129286, “In vitro and in vivo studies of benzisoquinoline ligands for the brain synaptic vesicle monoamine transporter” (J Med Chem, 1996) are ID/g and Ki values, retold here.

Structures are written as SMILES.

Sequence of Synaptic vesicular amine transporter (Q01827 whole entry): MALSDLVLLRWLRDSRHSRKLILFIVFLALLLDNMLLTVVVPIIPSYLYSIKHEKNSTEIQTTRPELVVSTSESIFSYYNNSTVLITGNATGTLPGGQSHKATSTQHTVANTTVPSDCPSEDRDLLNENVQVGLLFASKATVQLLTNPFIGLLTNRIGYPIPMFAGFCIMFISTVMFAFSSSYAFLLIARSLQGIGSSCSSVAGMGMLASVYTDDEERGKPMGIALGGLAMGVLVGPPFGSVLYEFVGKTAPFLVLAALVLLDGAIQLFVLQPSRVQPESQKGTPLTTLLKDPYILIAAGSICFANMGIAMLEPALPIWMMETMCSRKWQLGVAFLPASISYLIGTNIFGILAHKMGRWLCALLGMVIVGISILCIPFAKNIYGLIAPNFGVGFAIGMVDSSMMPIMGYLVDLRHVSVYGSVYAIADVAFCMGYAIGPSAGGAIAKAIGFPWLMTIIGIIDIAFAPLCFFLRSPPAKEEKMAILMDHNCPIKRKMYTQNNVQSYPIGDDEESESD

One assay deals with Mus musculus. In words: Competition of compound for the in vivo localization of [11C] Methoxytetrabenazine in mouse Striatum; %ID/g (%injected dose/g). It counts as functional, organism-based. Put shortly: (§1)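 CD-1 mice anesthetized with diethyl ether, given by tail vein a mixture of [11C]methoxytetrabenazine (100-300 µCi) plus 10 mg/kg test compound in 10% ethanol in saline, then allowed to recover. Controls received radiotracer in saline with no competitor. Killed under ether at 15 min, regional brain radioactivity read as %ID/g; mean ± SD, unpaired Student's t-test versus controls.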
`COc1cc2c(cc1OC)[C@H]1C[C@@](O)(C(C)C)[C@H](CC(C)C)CN1CC2` returned an ID/g of 6.21%.
The same measure, in the same setting: the same measure for `COc1cc2c(cc1OC)[C@H]1C[C@@](O)(CC(C)C)[C@H](CC(C)C)CN1CC2`: 5.33%; for `COc1cc2c(cc1OC)[C@H]1C[C@@](C)(O)[C@H](CC(C)C)CN1CC2`: 2.09%.
`COc1cc2c(cc1OC)[C@H]1C[C@](C)(O)[C@H](CC(C)C)CN1CC2` displayed an ID/g of 2.35%.
`CC[C@]1(O)C[C@@H]2c3cc(OC)c(OC)cc3CCN2C[C@H]1CC(C)C`: the ID/g stood at 3.24%.
`CCC[C@]1(O)C[C@@H]2c3cc(OC)c(OC)cc3CCN2C[C@H]1CC(C)C` registered an ID/g of 4.26%.
The same measure, in the same setting: the same measure for `COc1cc2c(cc1OC)[C@H]1CC(=O)[C@H](CC(C)C)CN1CC2`: 2.26%.

A further assay has as its target Synaptic vesicular amine transporter (Rattus norvegicus, UniProt Q01827). In words: In vitro inhibition of [3H]- Methoxytetrabenazine binding to rat brain vesicular monoamine transporter 2 (VMAT2). Put shortly:
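Autoradiographic competition on rat brain coronal sections (20, caudate-putamen level) on slides. Sections prewashed at 25 °C in sucrose buffer (300 mM sucrose, 50 mM Tris, 1 mM EDTA, pH 8.0), then incubated 3 h with 10 nM [3H]methoxytetrabenazine and test drug from 1 nM. Washed 3 × 3 min, dipped in 4 °C water, air-dried, film-exposed 2 weeks.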
Broadly, the Ki is a measure of affinity in units of concentration, obtained from inhibition or displacement. A higher Ki goes with weaker binding. For the compound `COc1cc2c(cc1OC)[C@H]1C[C@@](O)(C(C)C)[C@H](CC(C)C)CN1CC2`, the affinity corresponds to a Ki of 136 nM.
As to `COc1cc2c(cc1OC)[C@H]1C[C@@](O)(CC(C)C)[C@H](CC(C)C)CN1CC2`, affinity was put at a Ki of 33 nM.
As to `COc1cc2c(cc1OC)[C@H]1C[C@@](C)(O)[C@H](CC(C)C)CN1CC2`, the Ki is 2.6 nM.
Regarding `COc1cc2c(cc1OC)[C@H]1C[C@](C)(O)[C@H](CC(C)C)CN1CC2`, the Ki came to 12 nM.
Take `CC[C@]1(O)C[C@@H]2c3cc(OC)c(OC)cc3CCN2C[C@H]1CC(C)C`: the Ki stood at 42 nM.
For `CCC[C@]1(O)C[C@@H]2c3cc(OC)c(OC)cc3CCN2C[C@H]1CC(C)C`, affinity was put at a Ki of 84 nM.

The subject of the next assay is Mus musculus. Description: Competition of compound for the in vivo localization of [11C] Methoxytetrabenazine in mouse Hyphalamus; %ID/g (%injected dose/g). It counts as functional, organism-based. Put shortly:
as §1
`COc1cc2c(cc1OC)[C@H]1C[C@@](O)(C(C)C)[C@H](CC(C)C)CN1CC2` gave an ID/g of 3.06%.
For the compound `COc1cc2c(cc1OC)[C@H]1C[C@@](O)(CC(C)C)[C@H](CC(C)C)CN1CC2`, the ID/g is 2.93%.
Turning to `COc1cc2c(cc1OC)[C@H]1C[C@@](C)(O)[C@H](CC(C)C)CN1CC2`, the ID/g was 1.96%.
Same read-out and setting: the same measure for `COc1cc2c(cc1OC)[C@H]1C[C@](C)(O)[C@H](CC(C)C)CN1CC2`: 1.79%.
Same read-out and setting: the value for `CC[C@]1(O)C[C@@H]2c3cc(OC)c(OC)cc3CCN2C[C@H]1CC(C)C` was 2%.
In the case of `CCC[C@]1(O)C[C@@H]2c3cc(OC)c(OC)cc3CCN2C[C@H]1CC(C)C`, the ID/g is 1.96%.
`COc1cc2c(cc1OC)[C@H]1CC(=O)[C@H](CC(C)C)CN1CC2` showed an ID/g of 1.71%.
